Measured values pooled from the literature.
Each line is one published result; the experiments were not run side by side.
Observed: cell growth or viability

For CCN1C(=O)SCC1C1(OC)CC2CC(CCC(C)C=CC=CCCC(C)=CC(=O)O2)O1 (stereo not drawn), the IC50 was over 50 µM (MDA-MB-231; MTT; 72 h).
The viability of O=C(c1ccc(F)cc1)c1c[nH]c2ncc(-c3ccc(N4CCNCC4)nc3)cc12 is reported as 89.4% (MRC5; MTT; 10 µM; 48 h).
Cl.O[C@]12C=C(c3nccc4c3[nH]c3ccccc34)[C@@H]3CCN(CCCC/C=C\CC1)C[C@@]31C[C@@H]3/C=C\CCCCN3[C@H]12 has an IC50 of 0.69 µg/mL (LLC-PK11; neutral red; 48 h).
COc1ccc(C(=O)c2c[nH]c3ncc(-c4ccc(N5CCN(S(C)(=O)=O)CC5)nc4)cc23)cc1 has a viability of 70.1% (MRC5; MTT; 10 µM; 48 h).
The IC50 of [Cl-].[Cl-].[Co+2] is reported as over 150 µM (BEL-7404; MTT; 48 h).
COc1cc2c(cc1OS(N)(=O)=O)CC[C@@H]1[C@@H]2CC[C@]2(C)[C@@H](OS(N)(=O)=O)CC[C@@H]12 has a GI50 of 0.29 µM (MDA-MB-231).
For CO[C@]1([C@@H]2CSC(=O)N2C2CCCC2)C[C@H]2C[C@@H](CC[C@H](C)/C=C\C=C\CC/C(C)=C\C(=O)O2)O1, the IC50 was 5.07 µM (MDA-MB-231; MTT; 72 h).
COc1c2c(cc3c1OCO3)[C@]13C=C[C@H](OC)C[C@@H]1[N@](C2)C[C@H]3OC(=O)c1ccco1 gave an IC50 of over 10 µM (MRC5; WST-1).
The IC50 of C/C1=C/C(=O)O[C@@H]2C[C@@H](CC[C@H](C)/C=C\C=C\CC1)O[C@@](O)([C@@H]1CSC(=O)N1Cc1ccccc1)C2 is reported as 2.72 µM (MDA-MB-231; MTT; 72 h).
COc1ccc(C(=O)c2c[nH]c3ncc(-c4ccc(N5CCNCC5)nc4)cc23)cc1 gave a viability of 99.2% (MRC5; MTT; 10 µM; 48 h).
N.N.[Cl][Pt][Cl] gave an EC50 of 1.2 µM (A-375; SRB).
For C/C1=C/C(=O)O[C@@H]2C[C@@H](CC[C@H](C)/C=C\C=C\CC1)O[C@@](O)([C@@H]1CSC(=O)N1)C2, the IC50 was 4.19 µM (MDA-MB-231; MTT; 72 h).
